The nature of data set [1]: The delta Tm value is a measure of a stabilization of the DNA helical structure as consequence of compound binding. The format is ADME. The procedure, abridged:
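Calf-thymus DNA at 5.0 × 10⁻⁵ M with drug at 2.5 × 10⁻⁵ M in 0.01 M phosphate buffer (pH 7) containing 10⁻⁵ M EDTA. Thermal denaturation curves were recorded. ΔTm is the Tm of the DNA–drug complex minus the Tm of DNA alone.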

Data set [2] deals with B16. Briefly: In vitro antitumor activity against murine melanoma cells (B16 melanoma cells). Conditions: Mus musculus, read-out: ID50 (the source's name). The format is functional. The method in brief:
(§1)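 Cells grown in suspension culture and exposed to compound for 48 h. Compounds dissolved in Me₂SO-saline, with less than 1% Me₂SO in the final growth medium. ID50 is the concentration in ng/mL giving 50% growth inhibition. Values are the mean of three experiments; SD ranged from 8% to 10% of the mean.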

In data set [3] the test system is CCRF-CEM. The data set can be described thus: In vitro antitumor activity against human leukemic lymphoblastic cells (CCRF-CEM). The format is functional. Conditions: read-out: ID50 (the source's name). The method in brief: as §1

Values after ≈ are worked out from the molar mass of the structure shown. *1 amine or outer side, *2 acyl side, *3 side chain or, on linkers, in order; H or OH if unused. Where a SMILES comes first, the peptide text is derived from it. Bridges are numbered along the chain shown (N, C = ends). Roman numbers before positions name the chains, in order. [ ]: non-standard residue; d: D form. Actinocin(9to1) = Cc1c2oc3c(C)ccc(C(=O)[*:1])c3nc-2c(C(=O)[*:2])c(N)c1=O; NMeV = CN[C@H](C(=O)O)C(C)C; Sar = CNCC(=O)O

Regarding `Cc1c2oc3c(C)c(OCC(C)N)cc(C(=O)N[C@@H]4C(=O)N[C@H](C(C)C)C(=O)N5CCC[C@H]5C(=O)N(C)CC(=O)N(C)[C@@H](C(C)C)C(=O)O[C@@H]4C)c3nc-2c(C(=O)N[C@@H]2C(=O)N[C@H](C(C)C)C(=O)N3CCC[C@H]3C(=O)N(C)CC(=O)N(C)[C@@H](C(C)C)C(=O)O[C@@H]2C)c(N)c1=O` (some centres not stated), in data set [1], the “Delta Tm” value worked out at 4.8 C. For the same compound, the IC50 was 0.055 µg/mL (≈ 0.0414 µM) in data set [2] and 0.06 µg/mL (≈ 0.0452 µM) in data set [3].

On to `Cc1c2oc3c(C)c(OCC4CC4)cc(C(=O)N[C@@H]4C(=O)N[C@H](C(C)C)C(=O)N5CCC[C@H]5C(=O)N(C)CC(=O)N(C)[C@@H](C(C)C)C(=O)O[C@@H]4C)c3nc-2c(C(=O)N[C@@H]2C(=O)N[C@H](C(C)C)C(=O)N3CCC[C@H]3C(=O)N(C)CC(=O)N(C)[C@@H](C(C)C)C(=O)O[C@@H]2C)c(N)c1=O`, for which the “Delta Tm” value in data set [1] is -0.6 C. In addition, the IC50 was found to be 0.038 µg/mL (≈ 0.0287 µM) in data set [2] and 0.055 µg/mL (≈ 0.0415 µM) in data set [3].

Take `Cc1c2oc3c(C)c(OCCN4CC4)cc(C(=O)N[C@@H]4C(=O)N[C@H](C(C)C)C(=O)N5CCC[C@H]5C(=O)N(C)CC(=O)N(C)[C@@H](C(C)C)C(=O)O[C@@H]4C)c3nc-2c(C(=O)N[C@@H]2C(=O)N[C@H](C(C)C)C(=O)N3CCC[C@H]3C(=O)N(C)CC(=O)N(C)[C@@H](C(C)C)C(=O)O[C@@H]2C)c(N)c1=O`: the “Delta Tm” value in data set [1] is given as 1.8 C. Further, the figures for the IC50 in data set [2] and in data set [3] were 0.14 µg/mL (≈ 0.104 µM) and 0.3 µg/mL (≈ 0.224 µM), respectively.

`Cc1c2oc3c(C)c(OCCNCCO)cc(C(=O)N[C@@H]4C(=O)N[C@H](C(C)C)C(=O)N5CCC[C@H]5C(=O)N(C)CC(=O)N(C)[C@@H](C(C)C)C(=O)O[C@@H]4C)c3nc-2c(C(=O)N[C@@H]2C(=O)N[C@H](C(C)C)C(=O)N3CCC[C@H]3C(=O)N(C)CC(=O)N(C)[C@@H](C(C)C)C(=O)O[C@@H]2C)c(N)c1=O`: in data set [1], the “Delta Tm” value was 1.9 C. Moreover, the IC50 in data set [3] amounted to 0.5 µg/mL (≈ 0.368 µM).

As for `Cc1c2oc3c(C)c(OCC4CN4)cc(C(=O)N[C@@H]4C(=O)N[C@H](C(C)C)C(=O)N5CCC[C@H]5C(=O)N(C)CC(=O)N(C)[C@@H](C(C)C)C(=O)O[C@@H]4C)c3nc-2c(C(=O)N[C@@H]2C(=O)N[C@H](C(C)C)C(=O)N3CCC[C@H]3C(=O)N(C)CC(=O)N(C)[C@@H](C(C)C)C(=O)O[C@@H]2C)c(N)c1=O` (some centres not stated), the “Delta Tm” value in data set [1] is 2.8 C. The IC50 came to 0.11 µg/mL (≈ 0.0829 µM) in data set [2] and 0.076 µg/mL (≈ 0.0573 µM) in data set [3].

`Cc1c2oc3c(C)ccc(C(=O)N[C@@H]4C(=O)N[C@H](C(C)C)C(=O)N5CCC[C@H]5C(=O)N(C)CC(=O)N(C)[C@@H](C(C)C)C(=O)O[C@@H]4C)c3nc-2c(C(=O)N[C@@H]2C(=O)N[C@H](C(C)C)C(=O)N3CCC[C@H]3C(=O)N(C)CC(=O)N(C)[C@@H](C(C)C)C(=O)O[C@@H]2C)c(N)c1=O` [DACTINOMYCIN] (I: T[dV]P[Sar][NMeV] / II: T[dV]P[Sar][NMeV]; ester I:1-I:C, II:1-II:C; linker I:N-II:N via Actinocin(9to1)): in data set [1], the “Delta Tm” value was 8 C. The values for the IC50 in data set [2] and in data set [3] were 0.0033 µg/mL (≈ 0.00263 µM) and 0.013 µg/mL (≈ 0.0104 µM), respectively.

The values are drawn from ChEMBL document CHEMBL1124083, “Synthesis and biological properties of actinomycin D chromophoric analogues substituted at carbon 7 with aziridine and cyclopropyl functions” (J Med Chem, 1988).
